# Measured values: ChEMBL document CHEMBL1137434, “2-O-carboxymethylpyrogallol derivatives as PTP1B inhibitors with antihyperglycemic activity” (Bioorg Med Chem Lett, 2007)
# Active and inactive are the calls of the source. The rule behind the calls is not given here.
# Key:
# [1] = biological target: T1, Tyrosine-protein phosphatase non-receptor type 2 (Homo sapiens, UniProt P17706); experiment: Inhibition of TC-PTP after 10 mins
# T1 sequence (P17706 whole entry): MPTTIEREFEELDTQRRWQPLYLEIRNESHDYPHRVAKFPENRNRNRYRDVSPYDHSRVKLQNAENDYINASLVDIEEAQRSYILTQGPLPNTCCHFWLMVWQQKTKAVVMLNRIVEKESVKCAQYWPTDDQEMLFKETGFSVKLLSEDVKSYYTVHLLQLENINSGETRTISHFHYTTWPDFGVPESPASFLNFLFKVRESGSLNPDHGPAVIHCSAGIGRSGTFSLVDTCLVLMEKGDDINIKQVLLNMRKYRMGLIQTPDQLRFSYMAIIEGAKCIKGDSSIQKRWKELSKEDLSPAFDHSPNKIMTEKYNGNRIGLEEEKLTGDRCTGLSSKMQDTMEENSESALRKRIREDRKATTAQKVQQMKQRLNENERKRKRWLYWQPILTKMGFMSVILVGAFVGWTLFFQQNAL
# Outline: (§1)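 Enzymes were preincubated 10 min with inhibitor in DMSO, then pNPP was added to start the reaction. Final mix: 2 mM pNPP, 50 mM Hepes, 5 mM EDTA, pH 7, plus 10% enzyme dilution buffer (Hepes, EDTA, 1 mM DTT, BSA). Enzyme levels were native PTP1B 40 nM, SHP-1cat 5 µg/mL, LAR-D1 and TC-PTP 33 U/mL, YOP 50 U/mL and YPTP-1 15 nM. IC50 came from an inhibitor concentration range, as means ± SD of 2–3 experiments.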
# [2] = biological target: T2, Tyrosine-protein phosphatase 1 (Saccharomyces cerevisiae S288c, UniProt P25044); experiment: Inhibition of yeast PTP1 after 10 mins; outline: as §1
# T2 sequence (P25044 whole entry): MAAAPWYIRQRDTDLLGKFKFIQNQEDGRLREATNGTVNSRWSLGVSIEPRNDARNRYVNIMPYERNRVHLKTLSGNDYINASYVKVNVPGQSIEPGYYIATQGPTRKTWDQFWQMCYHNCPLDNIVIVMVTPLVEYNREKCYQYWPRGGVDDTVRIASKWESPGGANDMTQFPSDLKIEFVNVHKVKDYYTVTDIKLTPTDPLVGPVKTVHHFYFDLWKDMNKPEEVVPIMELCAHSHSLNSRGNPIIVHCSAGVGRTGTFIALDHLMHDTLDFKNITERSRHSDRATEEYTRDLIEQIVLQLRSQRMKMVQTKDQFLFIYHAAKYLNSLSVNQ
# [3] = biological target: Tyrosine-protein phosphatase non-receptor type 6 (Homo sapiens, UniProt P29350); experiment: Inhibition of SHP-1 catalytic domain after 10 mins; outline: as §1
# Chain of Tyrosine-protein phosphatase non-receptor type 6 (P29350 whole entry, the tested form may be a part): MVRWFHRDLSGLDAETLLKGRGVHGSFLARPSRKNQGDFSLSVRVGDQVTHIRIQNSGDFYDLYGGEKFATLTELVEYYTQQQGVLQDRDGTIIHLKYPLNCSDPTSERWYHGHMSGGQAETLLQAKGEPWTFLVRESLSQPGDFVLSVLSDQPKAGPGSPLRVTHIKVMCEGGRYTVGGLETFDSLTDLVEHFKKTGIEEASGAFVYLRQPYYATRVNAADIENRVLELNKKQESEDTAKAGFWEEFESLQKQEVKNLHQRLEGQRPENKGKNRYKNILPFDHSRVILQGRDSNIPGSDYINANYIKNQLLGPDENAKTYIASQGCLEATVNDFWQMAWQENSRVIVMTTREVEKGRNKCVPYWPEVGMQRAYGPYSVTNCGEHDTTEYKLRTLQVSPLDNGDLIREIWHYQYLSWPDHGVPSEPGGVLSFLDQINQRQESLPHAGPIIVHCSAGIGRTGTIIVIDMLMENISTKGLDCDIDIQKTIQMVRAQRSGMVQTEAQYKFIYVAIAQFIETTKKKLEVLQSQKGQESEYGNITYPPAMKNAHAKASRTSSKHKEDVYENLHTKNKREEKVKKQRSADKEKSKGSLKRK
# [4] = Inhibition of YOP after 10 mins; outline: as §1
# [5] = biological target: T3, Tyrosine-protein phosphatase non-receptor type 1 (Homo sapiens, UniProt P18031); experiment: Inhibition of PTP1B after 10 mins
# T3 sequence (P18031 whole entry): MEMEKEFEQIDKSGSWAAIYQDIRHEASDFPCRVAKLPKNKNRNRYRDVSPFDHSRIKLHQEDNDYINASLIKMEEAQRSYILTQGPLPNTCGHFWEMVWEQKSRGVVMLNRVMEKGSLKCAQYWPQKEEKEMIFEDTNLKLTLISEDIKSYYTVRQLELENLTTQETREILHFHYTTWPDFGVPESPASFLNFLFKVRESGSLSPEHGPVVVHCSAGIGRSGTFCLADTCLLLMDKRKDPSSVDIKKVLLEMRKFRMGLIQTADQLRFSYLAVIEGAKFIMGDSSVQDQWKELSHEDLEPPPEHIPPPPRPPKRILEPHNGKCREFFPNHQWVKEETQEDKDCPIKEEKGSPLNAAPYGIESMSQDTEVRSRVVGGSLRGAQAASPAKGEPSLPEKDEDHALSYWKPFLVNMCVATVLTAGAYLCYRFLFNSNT
# [6] = organism: Homo sapiens; experiment: Selectivity for PTP1B over TC-PTP
# [7] = Inhibition of LAR-D1 after 10 mins; parameters: species or system Homo sapiens; outline: as §1
# [8] = organism: Mus musculus; experiment: Antihyperglycemic activity in high fat diet induced C57BL/6JCr Slc mouse assessed as reduction in blood glucose level relative to control; format: functional, organism-based
# Outline: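 Male C57BL/6J Cr Slc mice, 5 wk old and acclimatized 1 wk, were fed high-fat diet for 8 wk. They were then split into two groups of 7 and fed HFD or HFD plus drug for 4 wk; a lean LFD group served as control. After a 6 h fast, mice received glucose 1 g/kg ip. Tail-blood glucose was read at baseline and at 20, 40, 60, 90 and 120 min.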
Compound,IC50 [1],IC50 [2],IC50 [3],IC50 [4],IC50 [5],Selectivity ratio [6],IC50 [7],Activity [8],Ki [1],Ki [5]
O=C(O)COc1c(O)cc(-c2cc(C(F)(F)F)cc(C(F)(F)F)c2)cc1OCc1ccccc1,37 µM,20 µM,9 µM,15 µM,5.7 µM,5,> 200 µM,,,
O=C(O)COc1c(O)cc(-c2ccccc2)cc1OCc1ccccc1,,,,,93 µM,,,,,
O=C(O)COc1c(O)cc(-c2cc(C(F)(F)F)cc(C(F)(F)F)c2)cc1OCc1ccc(C(F)(F)F)cc1,22 µM,9 µM,4 µM,6 µM,2 µM,7,116 µM,Active,8.2 µM,1.1 µM
O=C(O)COc1c(O)cc(-c2ccccc2)cc1O,,,,,> 1000 µM,,,,,
O=C(O)COc1c(O)cc(-c2cccc(C(F)(F)F)c2)cc1OCc1ccc(C(F)(F)F)cc1,65 µM,17 µM,13 µM,21 µM,5 µM,5,> 200 µM,,,
COc1cc(COc2cc(-c3ccccc3)cc(O)c2OCC(=O)O)cc(OC)c1,,,,,40 µM,,,,,
O=C(O)COc1c(O)cc(-c2ccc(C(F)(F)F)cc2)cc1OCc1ccccc1,96 µM,17 µM,25 µM,34 µM,13 µM,5,> 200 µM,,,
O=C(O)COc1c(O)cc(-c2ccc(C(F)(F)F)cc2)cc1OCc1ccc(C(F)(F)F)cc1,44 µM,23 µM,12 µM,13 µM,5.4 µM,5,> 200 µM,,,
O=C(O)COc1c(O)cc(-c2cccc(C(F)(F)F)c2)cc1OCc1ccccc1,120 µM,52 µM,38 µM,33 µM,2.2 µM,5,> 200 µM,,,
O=C(O)COc1c(O)cc(Br)cc1OCc1ccc(C(F)(F)F)cc1,,,,,73 µM,,,,,
O=C(O)COc1c(O)cccc1OCc1ccc(C(F)(F)F)cc1,,,,,> 1000 µM,,,,,
O=C(O)COc1c(O)cc(-c2ccccc2)cc1OCc1ccc(C(F)(F)F)cc1,,,,,17 µM,,,,,
O=C(O)COc1c(O)cc(Br)cc1OCc1ccccc1,,,,,300 µM,,,,,
O=C(O)COc1c(O)cccc1OCc1ccccc1,,,,,> 1000 µM,,,,,
